Measurements from different studies.
Compare with care: the assays were run in different laboratories.
Observed: metabolic stability
Host: human
Sample: liver microsomes

SMILES	setting	microsomal CLint [µL/min/mg]
CC1(C)NC(=O)N(c2cc(C(F)(F)F)c(F)cc2C#N)C1=O	–	< 7
O=c1c2c([nH]c3cccc(Oc4ccc(OC(F)(F)F)cc4)c13)CCCC2	1 µM, pH 7.4	109
CC1(C)CCC(C(=O)NCc2nc(-c3ccc(C#N)cc3)cs2)CN1C(=O)COCCF (racemic)	0.5 µM	219
O=c1c2ccc(Oc3cccc(OC(F)(F)F)c3)cc2[nH]c2cc(Cl)cc(F)c12	1 µM, pH 7.4	2.96
CCN(c1ccc(C)cc1)c1ccc(NC(=O)CN(C)c2ccccc2N2CCCC2=O)cn1	–	408
COc1cnc(Nc2cnnc3ccc(-c4ccc(N5CCN(C)CC5)cc4)cc23)nc1	–	93
CC1(C)NC(=O)N(c2ccc(F)c(CC(F)(F)F)c2)C1=O	–	< 7
N#Cc1ccc(-c2csc(CNC(=O)[C@H]3CCCN(C(=O)COC4CC4)C3)n2)cc1	0.5 µM	49
CC1(C)NC(=O)N(c2ccc(F)c(F)c2)C1=O	–	< 7
O=c1c2ccc(OCc3cccc(OC(F)(F)F)c3)cc2[nH]c2cc(F)cc(Cl)c12	1 µM, pH 7.4	22.5
CCCCCCCCCCCCCCCC(=O)NCCOC(=O)C[C@@H](CN)CC(C)C	1 µM, pH 7.4	22.9
CC(C)N(c1ccc(Cl)c(F)c1)c1ccc(NC(=O)CN(C)c2ccccc2N2CCCC2=O)cn1	–	287
COCC(=O)N1CCC[C@H](C(=O)NCc2nc(-c3ccc(C(F)(F)F)cc3)cs2)C1	0.5 µM	37
CC1(C(F)(F)F)NC(=O)N(c2ccc(F)c(C(F)(F)F)c2)C1=O (stereo not drawn)	–	< 7
Cc1ccc(C(C)(C)c2ccc(NC(=O)CN(C)c3ccccc3N3CCCC3=O)cc2)cc1	–	263
CCCCCCOc1ccc2c(=O)c3c([nH]c2c1)CCCC3	1 µM, pH 7.4	92.2
C#C[C@]1(OC(C)=O)CC[C@H]2[C@@H]3CCC4=CC(=NO)CC[C@@H]4[C@H]3CC[C@@]21CC (mixture of isomers)	–	70.1
CONC(=O)c1cccc2c1cc(C)n2-c1nc2c(c(NCc3ccccc3)n1)CCCN2	1 µM, pH 7.4	98.7
Cc1ccc(Oc2ccc(NC(=O)COc3ccccc3N3CCCC3=O)cc2)cc1	–	132
COCC(=O)N1CCC[C@H](C(=O)NCc2nc(-c3ccc(Cl)cc3)cs2)C1	0.5 µM	25
O=c1c2c([nH]c3cc(Oc4ccc(OC(F)(F)F)cc4)ccc13)CCCC2	1 µM, pH 7.4	51.8

SMILES	setting	microsomal CLint [µL/min/mg]
O=C(NCc1nc(-c2ccccc2)cs1)[C@H]1CCCN(C(=O)[C@H]2CCCO2)C1	0.5 µM	35
CCS(=O)(=O)N1CCC2(CC1)NC(=O)N(c1ccc(F)c(C(F)(F)F)c1)C2=O	–	< 7
CC(C)NCCOCC(=O)N1CCC[C@H](C(=O)NCc2nc(-c3ccc(C(F)(F)F)cc3)cs2)C1	0.5 µM	13
Cc1[nH]c(C)c(S(=O)(=O)Nc2ccc(C(F)(F)F)c(Cl)c2)c1C(=O)N1CCC(F)(F)C1	–	68
COCC(=O)N1CCC[C@H](C(=O)NCc2nc(-c3cccnc3)cs2)C1	0.5 µM	< 7
O=C1c2ccccc2C(=O)N1CCCN1CCN(C(c2ccc(F)cc2)c2ccc(F)cc2)CC1	100 ng/mL	39
CC(C)N(c1ccc(C#N)cc1)c1ccc(NC(=O)CN(C)c2ccccc2N2CCCC2=O)cn1	–	309
O=c1c2c([nH]c3cc(Oc4ccc(OC(F)(F)F)cc4)c(F)cc13)CCCC2	1 µM, pH 7.4	72.5
CC1(C(F)F)NC(=O)N(c2ccc(F)c(C(F)(F)F)c2)C1=O (stereo not drawn)	–	< 7
Cc1ccc(Oc2ccc(NC(=O)CNc3ccccc3-n3cncn3)cc2)cc1	–	98
CCOc1ccc(Nc2c3c(nc4ccccc24)CCC3)cc1	0.5 µM	37
Cc1ccc(N(C)c2ccc(NC(=O)CN(C)c3cc(F)ccc3N3CCCC3=O)cc2)cc1	–	260
O=C(O)Cc1ccccc1Nc1c(Cl)cccc1Cl	2 µM, pH 7.4	201
CCC(F)(F)c1cc(N2C(=O)NC(C)(C)C2=O)ccc1F	–	< 7
O=c1c2c([nH]c3ccc(Oc4ccc(OC(F)(F)F)cc4)cc13)CCCC2	1 µM, pH 7.4	55.3
Cc1ccc(OCC(=O)N[C@@H](Cc2c[nH]c3ccccc23)C(=O)OC(C)C)cc1	20 mM	14.6
CC1(C)NC(=O)N(c2ccc(F)c(Br)c2)C1=O	–	< 7
Cc1ccc(N(C)c2ccc(NC(=O)CN(C)c3ccccc3N3CCCC3=O)cc2)cc1	–	347
Cc1ccc(Nc2cnnc3ccc(-c4ccc(N5CCN(C)CC5)cc4)cc23)cn1	–	36
O=c1c2ccc(OCc3cccc(C(F)(F)F)c3)cc2[nH]c2ccc(Cl)c(F)c12	1 µM, pH 7.4	2.73
CONC(=O)N1CCC[C@H](C(=O)NCc2nc(-c3ccccc3)cs2)C1	0.5 µM	7.3
